Active and inactive are the calls of the source. The rule behind the calls is not given here.
Columns and labels:
[1] = Binding affinity to HP duplex DNA 1 (unknown origin) containing c-Myc P2 promoter sequence incubated for 12 hrs at 37 degC in presence of 50 mM pH 7.2 HEPES buffer containing 10 mM MgCl2, 100 mM NaCl and 10% sucrose
[2] = Binding affinity to HP duplex DNA 2 (unknown origin) containing HIV2 nef gene sequence incubated for 12 hrs at 37 degC in presence of 50 mM pH 7.2 HEPES buffer containing 10 mM MgCl2, 100 mM NaCl and 10% sucrose
Outline: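 Oligonucleotide binding to a 5'-FAM-labeled hairpin duplex bearing the HIV2 nef sequence. Incubation was 12 h at 37 °C in 50 mM HEPES (pH 7.2) with 10 mM MgCl2, 100 mM NaCl and 10% sucrose. Kd reported in µM.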

[3] = (§1) Binding affinity to fluorescently-labeled mismatched HP duplex DNA 3 (unknown origin) containing HIV2 nef gene assessed as formation of stable triplexes at 100 uM incubated for 12 hrs at 37 degC in presence of 50 mM pH 7.2 HEPES buffer containing 10 mM MgCl2, 100 mM NaCl and 10% sucrose by gel mobility shift assay
Outline: (§2)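 Triplex formation by gel shift. Oligonucleotide at 100 µM was mixed with fluorescently labeled hairpin duplex at 40 nM in 50 mM HEPES (pH 7.2), 10 mM MgCl2, 100 mM NaCl and 10% sucrose for 12 h at 37 °C. Complexes were resolved on a 15% nondenaturing polyacrylamide gel.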

[4] = as §1, with “DNA 8” for “DNA 3”; outline: as §2
[5] = as §1, with “DNA 6” for “DNA 3”; outline: as §2
[6] = as §1, with “DNA 5” for “DNA 3”; outline: as §2
[7] = Binding affinity to fluorescently-labeled HP duplex DNA 2 (unknown origin) containing HIV2 nef gene assessed as formation of stable triplexes at 40 uM in presence of 40 uM RNA 1 (5'-CACCACCACCACC-3') by gel mobility shift assay
[8] = as §1, with “fluorescently-labeled” for “fluorescently-labeled mismatched”, “DNA 2” for “DNA 3”; outline: as §2
[9] = as §1, with “DNA 4” for “DNA 3”; outline: as §2
[10] = Binding affinity to HP duplex DNA 2 (unknown origin) containing HIV2 nef gene sequence incubated for 12 hrs at 37 degC in presence of 50 mM pH 7.2 HEPES buffer containing 10 mM MgCl2, 100 mM KCl and 10% sucrose
[11] = Binding affinity to fluorescently-labeled HP duplex DNA 2 (unknown origin) containing HIV2 nef gene assessed as formation of stable triplexes at 40 uM by gel mobility shift assay
[12] = as §1, with “DNA 7” for “DNA 3”; outline: as §2

Compound | Kd [1] | Kd [2] | Activity [3] | Kd [4] | Activity [5] | Activity [6] | Activity [7] | Activity [8] | Activity [9] | Kd [10] | Activity [11] | Activity [12]
Cc1cn([C@H]2C[C@H](OP(=O)(O)OC[C@H]3O[C@@H](n4cnc5c(=S)[nH]c(N)nc54)C[C@@H]3OP(=O)(O)OC[C@H]3O[C@@H](n4cnc5c(=S)[nH]c(N)nc54)C[C@@H]3OP(=O)(O)OC[C@H]3O[C@@H](n4cnc5c(=S)[nH]c(N)nc54)C[C@@H]3OP(=O)(O)OC[C@H]3O[C@@H](n4cc(C)c(=O)[nH]c4=O)C[C@@H]3OP(=O)(O)OC[C@H]3O[C@@H](n4cnc5c(=S)[nH]c(N)nc54)C[C@@H]3OP(=O)(O)OC[C@H]3O[C@@H](n4cnc5c(=S)[nH]c(N)nc54)C[C@@H]3OP(=O)(O)OC[C@H]3O[C@@H](n4cnc5c(=S)[nH]c(N)nc54)C[C@@H]3OP(=O)(O)OC[C@H]3O[C@@H](n4cc(C)c(=O)[nH]c4=O)C[C@@H]3OP(=O)(O)OC[C@H]3O[C@@H](n4cnc5c(=S)[nH]c(N)nc54)C[C@@H]3OP(=O)(O)OC[C@H]3O[C@@H](n4cnc5c(=O)[nH]c(N)nc54)[C@H](O)[C@@H]3O)[C@@H](CO)O2)c(=O)[nH]c1=O | 7300 nM |  |  |  |  |  |  |  |  |  |  | 
Cc1cn([C@H]2C[C@H](OP(=O)(O)OC[C@H]3O[C@@H](n4cnc5c(=S)[nH]c(N)nc54)C[C@@H]3OP(=O)(O)OC[C@H]3O[C@@H](n4cnc5c(=S)[nH]c(N)nc54)C[C@@H]3OP(=O)(O)OC[C@H]3O[C@@H](n4cnc5c(=S)[nH]c(N)nc54)C[C@@H]3OP(=O)(O)OC[C@H]3O[C@@H](n4cc(C)c(=S)[nH]c4=O)C[C@@H]3OP(=O)(O)OC[C@H]3O[C@@H](n4cnc5c(=S)[nH]c(N)nc54)C[C@@H]3OP(=O)(O)OC[C@H]3O[C@@H](n4cnc5c(=S)[nH]c(N)nc54)C[C@@H]3OP(=O)(O)OC[C@H]3O[C@@H](n4cnc5c(=S)[nH]c(N)nc54)C[C@@H]3OP(=O)(O)OC[C@H]3O[C@@H](n4cc(C)c(=S)[nH]c4=O)C[C@@H]3OP(=O)(O)OC[C@H]3O[C@@H](n4cnc5c(=S)[nH]c(N)nc54)C[C@@H]3OP(=O)(O)OC[C@H]3O[C@@H](n4cnc5c(=O)[nH]c(N)nc54)[C@H](O)[C@@H]3O)[C@@H](CO)O2)c(=O)[nH]c1=S | 670 nM |  |  |  |  |  |  |  |  |  |  | 
Cc1cn([C@H]2C[C@H](OP(=O)(O)OC[C@H]3O[C@@H](n4cnc5c(=O)[nH]c(N)nc54)[C@H](O)[C@@H]3O)[C@@H](COP(=O)(O)O[C@H]3C[C@H](n4cnc5c(=S)[nH]c(N)nc54)O[C@@H]3COP(=O)(O)O[C@H]3C[C@H](n4cnc5c(=S)[nH]c(N)nc54)O[C@@H]3COP(=O)(O)O[C@H]3C[C@H](n4cc(C)c(=S)[nH]c4=O)O[C@@H]3COP(=O)(O)O[C@H]3C[C@H](n4cnc5c(=S)[nH]c(N)nc54)O[C@@H]3COP(=O)(O)O[C@H]3C[C@H](n4cnc5c(=S)[nH]c(N)nc54)O[C@@H]3COP(=O)(O)O[C@H]3C[C@H](n4cc(C)c(=S)[nH]c4=O)O[C@@H]3COP(=O)(O)O[C@H]3C[C@H](n4cnc5c(=S)[nH]c(N)nc54)O[C@@H]3COP(=O)(O)O[C@H]3C[C@H](n4cnc5c(=S)[nH]c(N)nc54)O[C@@H]3COP(=O)(O)O[C@H]3C[C@H](n4cc(C)c(=S)[nH]c4=O)O[C@@H]3COP(=O)(O)O[C@H]3C[C@H](n4cnc5c(=S)[nH]c(N)nc54)O[C@@H]3COP(=O)(O)O[C@H]3C[C@H](n4cnc5c(=S)[nH]c(N)nc54)O[C@@H]3CO)O2)c(=O)[nH]c1=O |  | 400 nM | inactive | > 100000 nM | inactive | inactive | Active | Active | inactive | 200 nM | Active | inactive

— ChEMBL document CHEMBL2311479, “Remarkable stabilization of antiparallel DNA triplexes by strong stacking effects of consecutively modified nucleobases containing thiocarbonyl groups” (Bioorg Med Chem Lett, 2013)
